What was measured:
Cathepsin B = Cathepsin B (Homo sapiens, UniProt P07858); test: Inhibitory activity against Cathepsin B
Rattus norvegicus [1] = organism: Rattus norvegicus; test: Binding towards rat plasma protein at 10 uM; assay type: ADME
Outline: (§1)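 Test compound incubated at 10 or 100 μM with plasma from mouse, rat, monkey, dog and human. The filtrate was analysed, and binding was expressed as percent bound at each concentration.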

Caspase-1 = target: T1, Caspase-1 (Homo sapiens, UniProt P29466); test: Inhibitory activity against interleukin 1-beta converting enzyme (IL-1 beta converting enzyme)
T1 sequence (P29466 whole entry): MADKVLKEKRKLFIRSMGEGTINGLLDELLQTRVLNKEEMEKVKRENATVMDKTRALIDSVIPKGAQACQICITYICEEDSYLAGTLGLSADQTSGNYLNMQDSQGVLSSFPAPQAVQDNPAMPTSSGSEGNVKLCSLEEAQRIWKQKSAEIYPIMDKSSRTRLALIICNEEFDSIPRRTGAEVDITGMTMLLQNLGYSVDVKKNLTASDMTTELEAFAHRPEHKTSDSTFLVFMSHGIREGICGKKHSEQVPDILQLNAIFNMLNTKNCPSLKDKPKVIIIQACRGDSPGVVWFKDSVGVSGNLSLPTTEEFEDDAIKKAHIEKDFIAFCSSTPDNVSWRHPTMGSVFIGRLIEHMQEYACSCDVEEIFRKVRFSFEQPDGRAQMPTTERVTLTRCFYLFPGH

Cytochrome P450 3A4 [2] = target: T2, Cytochrome P450 3A4 (Homo sapiens, UniProt P08684); test: Inhibition of Cytochrome P450 3A4 as BQ substrate; assay type: ADME
T2 sequence (P08684 whole entry): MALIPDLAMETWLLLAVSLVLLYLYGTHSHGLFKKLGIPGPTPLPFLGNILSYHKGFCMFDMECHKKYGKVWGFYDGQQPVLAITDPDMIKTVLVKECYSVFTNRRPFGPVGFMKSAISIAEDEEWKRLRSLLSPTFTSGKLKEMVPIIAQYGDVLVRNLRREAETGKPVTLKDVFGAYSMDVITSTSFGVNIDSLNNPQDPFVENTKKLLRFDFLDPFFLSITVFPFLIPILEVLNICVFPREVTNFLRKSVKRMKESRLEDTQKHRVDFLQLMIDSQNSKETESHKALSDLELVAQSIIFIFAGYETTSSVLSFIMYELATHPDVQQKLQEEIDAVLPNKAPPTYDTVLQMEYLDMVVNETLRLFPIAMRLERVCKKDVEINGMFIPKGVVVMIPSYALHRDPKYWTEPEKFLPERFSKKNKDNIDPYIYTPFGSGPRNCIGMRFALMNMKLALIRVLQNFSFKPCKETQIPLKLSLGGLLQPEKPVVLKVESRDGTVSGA

[3] = Binding towards monkey plasma protein at 10 uM; assay type: ADME, cell-free; conditions: cercopithecidae; outline: as §1
Coagulation factor VII = target: T3, Coagulation factor VII (Homo sapiens, UniProt P08709); test: Inhibitory activity against coagulation factor VII
T3 sequence (P08709 whole entry): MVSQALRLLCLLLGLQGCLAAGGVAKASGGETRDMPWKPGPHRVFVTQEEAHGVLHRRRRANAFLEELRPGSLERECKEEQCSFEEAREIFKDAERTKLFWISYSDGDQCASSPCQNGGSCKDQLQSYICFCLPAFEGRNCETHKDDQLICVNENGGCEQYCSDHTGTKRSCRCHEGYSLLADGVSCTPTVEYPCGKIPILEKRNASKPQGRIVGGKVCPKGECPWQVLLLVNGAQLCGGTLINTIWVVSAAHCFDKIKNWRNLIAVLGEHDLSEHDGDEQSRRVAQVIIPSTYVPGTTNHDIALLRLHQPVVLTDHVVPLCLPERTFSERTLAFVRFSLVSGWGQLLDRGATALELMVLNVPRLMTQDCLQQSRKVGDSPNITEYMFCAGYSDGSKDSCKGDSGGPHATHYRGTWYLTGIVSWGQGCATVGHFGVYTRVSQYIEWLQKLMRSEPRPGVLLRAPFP

Prothrombin = Prothrombin (Homo sapiens, UniProt P00734); test: Inhibitory activity against thrombin
Mus musculus [4] = organism: Mus musculus; test: Binding towards mouse plasma protein at 10 uM; assay type: ADME; outline: as §1
[5] = Binding towards human plasma protein at 10 uM; assay type: ADME, cell-free; outline: as §1
Proteasome = test: Inhibitory activity against proteasome; assay type: subcellular
Chymotrypsinogen A = Chymotrypsinogen A (Bos taurus, UniProt P00766); test: Inhibitory activity against Chymotrypsinogen
Canis familiaris [6] = organism: Canis familiaris; test: Plasma protein binding towards dog plasma at 100 uM; assay type: ADME, Canis lupus familiaris; outline: as §1
Cytochrome P450 3A4 [7] = target: T2, Cytochrome P450 3A4; test: Inhibition of Cytochrome P450 3A4 as BFC substrate; assay type: ADME
Cytochrome P450 2C9 = Cytochrome P450 2C9 (Homo sapiens, UniProt P11712); test: Inhibition of Cytochrome P450 2C9; assay type: ADME
Sequence of Cytochrome P450 2C9 (P11712 whole entry): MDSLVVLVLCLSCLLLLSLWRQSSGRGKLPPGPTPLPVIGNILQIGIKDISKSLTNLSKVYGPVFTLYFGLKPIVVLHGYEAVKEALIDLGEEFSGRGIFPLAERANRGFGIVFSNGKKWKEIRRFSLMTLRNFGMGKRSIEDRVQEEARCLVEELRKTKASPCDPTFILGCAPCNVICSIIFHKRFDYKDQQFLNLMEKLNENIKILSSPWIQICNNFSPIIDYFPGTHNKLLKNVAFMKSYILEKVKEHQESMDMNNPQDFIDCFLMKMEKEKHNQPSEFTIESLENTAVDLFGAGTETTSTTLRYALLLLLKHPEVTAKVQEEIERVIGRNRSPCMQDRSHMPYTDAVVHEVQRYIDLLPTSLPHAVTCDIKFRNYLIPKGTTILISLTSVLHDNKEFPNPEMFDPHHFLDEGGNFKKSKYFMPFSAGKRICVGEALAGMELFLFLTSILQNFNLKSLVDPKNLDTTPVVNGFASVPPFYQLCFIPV

[8] = The compound was tested for toxicity using human neuroblastoma SY5Y cells; assay type: cell-based
Outline: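 Cytotoxicity was assessed in cultured human neuroblastoma SY5Y cells, alongside rat cerebellar granule neurons.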

Mus musculus [9] = organism: Mus musculus; test: Binding towards mouse plasma protein at 100 uM; assay type: ADME; outline: as §1
Coagulation factor X = Coagulation factor X (Homo sapiens, UniProt P00742); test: Inhibitory activity against Coagulation factor X
Sequence of Coagulation factor X (P00742 41-179 limits assumed): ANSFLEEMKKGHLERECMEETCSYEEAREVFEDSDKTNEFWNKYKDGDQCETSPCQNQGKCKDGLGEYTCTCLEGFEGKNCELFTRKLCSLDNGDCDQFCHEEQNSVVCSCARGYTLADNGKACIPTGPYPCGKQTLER
Sequence of Coagulation factor X (P00742 235-488 limits assumed): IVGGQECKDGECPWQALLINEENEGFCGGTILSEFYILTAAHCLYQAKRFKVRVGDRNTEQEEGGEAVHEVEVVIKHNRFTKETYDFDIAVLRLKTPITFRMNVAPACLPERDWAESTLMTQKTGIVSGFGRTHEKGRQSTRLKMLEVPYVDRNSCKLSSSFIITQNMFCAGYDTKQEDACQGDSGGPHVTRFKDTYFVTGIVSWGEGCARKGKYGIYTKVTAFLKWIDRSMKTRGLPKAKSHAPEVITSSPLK

Serine protease 1 = Serine protease 1 (Homo sapiens, UniProt P07477); test: Inhibitory activity against trypsin
Sequence of Serine protease 1 (P07477 whole entry): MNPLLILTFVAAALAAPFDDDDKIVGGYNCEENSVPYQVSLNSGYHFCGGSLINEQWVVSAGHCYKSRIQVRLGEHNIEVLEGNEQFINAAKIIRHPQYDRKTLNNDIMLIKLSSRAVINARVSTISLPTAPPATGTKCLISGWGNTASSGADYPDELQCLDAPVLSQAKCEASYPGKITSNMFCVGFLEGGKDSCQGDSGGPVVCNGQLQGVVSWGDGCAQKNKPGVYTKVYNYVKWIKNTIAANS

Cytochrome P450 2C19 = Cytochrome P450 2C19 (Homo sapiens, UniProt P33261); test: Inhibition of Cytochrome P450 2C19; assay type: ADME
Sequence of Cytochrome P450 2C19 (P33261 whole entry): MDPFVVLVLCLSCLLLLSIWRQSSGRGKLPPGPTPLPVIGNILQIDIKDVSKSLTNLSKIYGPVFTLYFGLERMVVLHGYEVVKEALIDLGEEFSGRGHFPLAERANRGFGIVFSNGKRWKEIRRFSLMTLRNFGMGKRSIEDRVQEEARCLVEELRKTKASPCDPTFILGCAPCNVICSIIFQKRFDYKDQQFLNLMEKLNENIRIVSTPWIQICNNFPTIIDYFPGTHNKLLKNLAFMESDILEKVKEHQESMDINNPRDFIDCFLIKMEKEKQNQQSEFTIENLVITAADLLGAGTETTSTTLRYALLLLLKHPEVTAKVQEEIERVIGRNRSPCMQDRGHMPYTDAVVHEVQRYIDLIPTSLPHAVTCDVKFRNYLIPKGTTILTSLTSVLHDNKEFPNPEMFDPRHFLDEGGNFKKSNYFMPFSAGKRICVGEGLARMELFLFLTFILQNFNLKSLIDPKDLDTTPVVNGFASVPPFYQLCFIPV

[10] = Binding towards human plasma protein at 100 uM; assay type: ADME, cell-free; outline: as §1
Rattus norvegicus [11] = organism: Rattus norvegicus; test: Binding towards rat plasma protein at 100 uM; assay type: ADME; outline: as §1
[12] = Binding towards monkey plasma protein at 100 uM; assay type: ADME, cell-free; conditions: cercopithecidae; outline: as §1
Cytochrome P450 2D6 = Cytochrome P450 2D6 (Homo sapiens, UniProt P10635); test: Inhibition of Cytochrome P450 2D6; assay type: ADME
Sequence of Cytochrome P450 2D6 (P10635 whole entry): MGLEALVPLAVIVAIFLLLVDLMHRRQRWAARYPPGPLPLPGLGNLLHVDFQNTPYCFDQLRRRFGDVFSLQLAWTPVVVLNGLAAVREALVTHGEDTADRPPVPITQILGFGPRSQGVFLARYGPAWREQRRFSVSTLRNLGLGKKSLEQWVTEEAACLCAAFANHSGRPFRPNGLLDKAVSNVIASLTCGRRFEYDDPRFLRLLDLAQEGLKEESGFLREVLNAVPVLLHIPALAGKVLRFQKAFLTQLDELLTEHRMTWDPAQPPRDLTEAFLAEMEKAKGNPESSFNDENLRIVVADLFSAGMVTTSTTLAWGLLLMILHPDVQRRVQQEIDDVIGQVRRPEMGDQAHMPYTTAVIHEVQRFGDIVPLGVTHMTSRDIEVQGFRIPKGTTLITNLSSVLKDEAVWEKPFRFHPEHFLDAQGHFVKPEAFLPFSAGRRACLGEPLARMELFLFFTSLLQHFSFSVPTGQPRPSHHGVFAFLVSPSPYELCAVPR

Canis familiaris [13] = organism: Canis familiaris; test: Plasma protein binding towards dog plasma at 10 uM; assay type: ADME, Canis lupus familiaris; outline: as §1

With `CC(C)C[C@H](C=O)NC(=O)[C@@H](NS(=O)(=O)c1ccc(F)cc1)C(C)C` the IC50 (Cathepsin B) was 0.015 µM, the Binding (Rattus norvegicus [1]) was 89.9% and the IC50 (Caspase-1) was over 100 µM. The IC50 (Cytochrome P450 3A4 [2]) was 531 µM, the Binding [3] was 95.1% and the IC50 (Coagulation factor VII) was over 100 µM. It also gave an IC50 (Prothrombin) of over 100 µM, a Binding (Mus musculus [4]) of 89.9% and a Binding [5] of 95.4%. It also gave an IC50 (Proteasome) of over 200 µM, an IC50 (Chymotrypsinogen A) of over 200 µM and a Binding (Canis familiaris [6]) of 66.8%. It also gave an IC50 (Cytochrome P450 3A4 [7]) of 81 µM, an IC50 (Cytochrome P450 2C9) of 492 µM and a CC50 [8] of over 1000 µM. For the same molecule, the Binding (Mus musculus [9]) was 90.2%, the IC50 (Coagulation factor X) was over 60 µM and the IC50 (Serine protease 1) was over 100 µM. The IC50 (Cytochrome P450 2C19) was 177 µM, the Binding [10] was 91.6% and the Binding (Rattus norvegicus [11]) was 85.4%. The Binding [12] was 90.5%, the IC50 (Cytochrome P450 2D6) was 291 µM and the Binding (Canis familiaris [13]) was 75.8%.

For `CC(C)C[C@H](C=O)NC(=O)[C@@H](NS(=O)(=O)c1ccc2ccccc2c1)C(C)C`, the CC50 ([8]; read-out: LD50 (the source's name)) was 9.8 µM.

— ChEMBL document CHEMBL1145779, “Structure-activity relationship study and drug profile of N-(4-fluorophenylsulfonyl)-L-valyl-L-leucinal (SJA6017) as a potent calpain inhibitor” (J Med Chem, 2003)
